Assay results published in ChEMBL document CHEMBL5247578, “Effective synthesis of benzimidazoles-imidazo[1,2-a]pyrazine conjugates: A comparative study of mono-and bis-benzimidazoles for antitumor activity” (Eur J Med Chem, 2019).

What was measured:
[1] = system: RXF 393; experiment: Growth inhibition against human RXF 393 cells assessed as total growth inhibitory concentration incubated for 48 hrs by sulforhodamine B assay; type: functional
[2] = system: 786-0; experiment: Growth inhibition against human 786-0 cells assessed as total growth inhibitory concentration incubated for 48 hrs by sulforhodamine B assay; type: functional
[3] = system: OVCAR-4; experiment: Growth inhibition against human OVCAR-4 cells incubated for 48 hrs by sulforhodamine B assay; type: functional
[4] = system: OVCAR-5; experiment: Growth inhibition against human OVCAR-5 cells incubated for 48 hrs by sulforhodamine B assay; type: functional
[5] = system: SN12C; experiment: Antiproliferative activity against human SN12C cells assessed as cell growth at 0.0001 M incubated for 48 hrs by SRB assay relative to control; type: functional; conditions: read-out: Activity
[6] = system: UO-31; experiment: Antiproliferative activity against human UO-31 cells assessed as cell growth at 0.0001 M incubated for 48 hrs by SRB assay relative to control; type: functional; conditions: read-out: Activity
[7] = system: HOP-62; experiment: Growth inhibition against human HOP-62 cells assessed as total growth inhibitory concentration incubated for 48 hrs by sulforhodamine B assay; type: functional
[8] = system: EKVX; experiment: Growth inhibition against human EKVX cells assessed as total growth inhibitory concentration incubated for 48 hrs by sulforhodamine B assay; type: functional
[9] = system: Calf thymus DNA; experiment: Binding affinity to calf thymus DNA assessed as quenching constant at temperature of 318 K by fluorescence spectroscopic method; type: nucleic-acid assay; conditions: Bos taurus
[10] = system: K562; experiment: Antiproliferative activity against human K562 cells assessed as cell growth inhibition by measuring lethal concentration incubated for 48 hrs by sulforhodamine B assay; type: functional; conditions: read-out: LC50 (the source's name)
[11] = system: SK-OV-3; experiment: Growth inhibition against human SK-OV-3 cells assessed as total growth inhibitory concentration incubated for 48 hrs by sulforhodamine B assay; type: functional
[12] = system: Malme-3M; experiment: Growth inhibition against human Malme-3M cells assessed as total growth inhibitory concentration incubated for 48 hrs by sulforhodamine B assay; type: functional
[13] = system: Calf thymus DNA; experiment: Binding affinity to calf thymus DNA assessed as fluorescence quenching intensity at 5 uM at temperature of 308 K by fluorescence spectroscopic method relative to control; type: nucleic-acid assay; conditions: Bos taurus
[14] = system: NCI/ADR-RES; experiment: Antiproliferative activity against human NCI/ADR-RES cells assessed as cell growth at 0.0001 M incubated for 48 hrs by SRB assay relative to control; type: functional; conditions: read-out: Activity
[15] = system: Calf thymus DNA; experiment: Binding affinity to calf thymus DNA assessed as binding constant at temperature of 308 K by Stern-Volmer quenching plot based fluorescence spectroscopic method; type: nucleic-acid assay; conditions: Bos taurus
[16] = system: MDA-MB-231; experiment: Antiproliferative activity against human MDA-MB-231 cells assessed as cell growth inhibition by measuring lethal concentration incubated for 48 hrs by sulforhodamine B assay; type: functional; conditions: read-out: LC50 (the source's name)
[17] = system: Calf thymus DNA; experiment: Binding affinity to calf thymus DNA assessed as quenching constant at temperature of 308 K by fluorescence spectroscopic method; type: nucleic-acid assay; conditions: Bos taurus
[18] = system: UACC-257; experiment: Antiproliferative activity against human UACC-257 cells assessed as cell growth inhibition by measuring lethal concentration incubated for 48 hrs by sulforhodamine B assay; type: functional; conditions: read-out: LC50 (the source's name)
Method in brief: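 NCI-60 five-dose screen (10^-4 to 10^-8 M, 10-fold dilutions; DMSO stocks). Cells in RPMI 1640 with 5% FBS and 2 mM L-glutamine, preincubated 24 h, then exposed 48 h at 37 °C, 5% CO2. Fixed with cold TCA, stained with 0.4% SRB, absorbance read at 515 nm. Time-zero plates used as reference. LC50 taken from [(Ti-Tz)/Tz]×100 […].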

[19] = system: K562; experiment: Antiproliferative activity against human K562 cells assessed as cell growth at 0.0000001 M incubated for 48 hrs by SRB assay relative to control; type: functional; conditions: dose 100 nM, read-out: Activity
[20] = system: SN12C; experiment: Growth inhibition against human SN12C cells assessed as total growth inhibitory concentration incubated for 48 hrs by sulforhodamine B assay; type: functional
[21] = system: U-251; experiment: Growth inhibition against human U-251 cells assessed as total growth inhibitory concentration incubated for 48 hrs by sulforhodamine B assay; type: functional
[22] = system: SF-295; experiment: Antiproliferative activity against human SF-295 cells assessed as cell growth inhibition by measuring lethal concentration incubated for 48 hrs by sulforhodamine B assay; type: functional; conditions: read-out: LC50 (the source's name)
[23] = system: K562; experiment: Antiproliferative activity against human K562 cells assessed as cell growth at 0.00000001 M incubated for 48 hrs by SRB assay relative to control; type: functional; conditions: dose 10 nM, read-out: Activity
[24] = system: LOX IMVI; experiment: Antiproliferative activity against human LOX IMVI cells assessed as cell growth at 0.0001 M incubated for 48 hrs by SRB assay relative to control; type: functional; conditions: read-out: Activity
[25] = system: K562; experiment: Antiproliferative activity against human K562 cells assessed as cell growth at 0.0001 M incubated for 48 hrs by SRB assay relative to control; type: functional; conditions: read-out: Activity
[26] = system: COLO 205; experiment: Antiproliferative activity against human COLO 205 cells assessed as cell growth inhibition by measuring lethal concentration incubated for 48 hrs by sulforhodamine B assay; type: functional; conditions: read-out: LC50 (the source's name)
[27] = system: K562; experiment: Growth inhibition against human K562 cells assessed as total growth inhibitory concentration incubated for 48 hrs by sulforhodamine B assay; type: functional
[28] = system: SK-MEL-28; experiment: Growth inhibition against human SK-MEL-28 cells assessed as total growth inhibitory concentration incubated for 48 hrs by sulforhodamine B assay; type: functional
[29] = system: NCI-H226; experiment: Antiproliferative activity against human NCI-H226 cells assessed as cell growth at 0.00001 M incubated for 48 hrs by SRB assay relative to control; type: functional; conditions: read-out: Activity
[30] = system: HCT-116; experiment: Antiproliferative activity against human HCT-116 cells assessed as cell growth inhibition by measuring lethal concentration incubated for 48 hrs by sulforhodamine B assay; type: functional; conditions: read-out: LC50 (the source's name)
[31] = system: MDA-MB-435; experiment: Growth inhibition against human MDA-MB-435 cells assessed as total growth inhibitory concentration incubated for 48 hrs by sulforhodamine B assay; type: functional
[32] = system: SW-620; experiment: Growth inhibition against human SW620 cells assessed as total growth inhibitory concentration incubated for 48 hrs by sulforhodamine B assay; type: functional
[33] = system: HCT-15; experiment: Growth inhibition against human HCT-15 cells assessed as total growth inhibitory concentration incubated for 48 hrs by sulforhodamine B assay; type: functional
[34] = system: K562; experiment: Antiproliferative activity against human K562 cells assessed as cell growth at 0.00001 M incubated for 48 hrs by SRB assay relative to control; type: functional; conditions: read-out: Activity
[35] = system: RXF 393; experiment: Antiproliferative activity against human RXF 393 cells assessed as cell growth inhibition by measuring lethal concentration incubated for 48 hrs by sulforhodamine B assay; type: functional; conditions: read-out: LC50 (the source's name)
[36] = system: SF-539; experiment: Antiproliferative activity against human SF-539 cells assessed as cell growth inhibition by measuring lethal concentration incubated for 48 hrs by sulforhodamine B assay; type: functional; conditions: read-out: LC50 (the source's name)
[37] = system: LOX IMVI; experiment: Growth inhibition against human LOX IMVI cells assessed as total growth inhibitory concentration incubated for 48 hrs by sulforhodamine B assay; type: functional
[38] = system: M14; experiment: Growth inhibition against human M14 cells assessed as total growth inhibitory concentration incubated for 48 hrs by sulforhodamine B assay; type: functional

`c1ccc(Cn2cnc3ccc(-c4nc(-c5ccc6c(c5)ncn6C5CCCCC5)cn5ccnc45)cc32)cc1` was tested, and the TGI [1] was 2.75 µM, the TGI [2] was over 100 µM and the GI50 [3] was 3.06 µM. For the same compound, the GI50 [4] was 2.64 µM.
`COc1ccc(-c2cn3ccnc3c(-c3ccc4ncn(C5CCCCC5)c4c3)n2)cc1` was tested, and the growth at 100 µM [5] was 31%, the growth at 100 µM [6] was 26% and the TGI [7] was over 100 µM. For the same compound, the TGI [8] was over 100 µM, the Kq [9] was 0.73 10^12/M/s and the CC50 [10] was over 100 µM. For the same compound, the TGI [11] was 7.64 µM, the TGI [12] was over 100 µM and the Activity [13] was 65%. For the same compound, the growth at 100 µM [14] was 3%, the Kb [15] was 4.57 10^4/M and the CC50 [16] was over 100 µM. For the same compound, the Kq [17] was 1.68 10^12/M/s, the CC50 [18] was over 100 µM and the growth at 0.1 µM [19] was 92%. It also gave a TGI [20] of over 100 µM, a TGI [21] of over 100 µM and a CC50 [22] of over 100 µM. It also gave a growth at 0.01 µM [23] of 105%, a growth at 100 µM [24] of 19% and a growth at 100 µM [25] of 11%. It also gave a CC50 [26] of over 100 µM, a TGI [27] of over 100 µM and a TGI [28] of over 100 µM. For the same compound, the growth at 10 µM [29] was 25%, the CC50 [30] was over 100 µM and the TGI [31] was over 100 µM. It also gave a TGI [32] of over 100 µM, a TGI [33] of over 100 µM and a growth at 10 µM [34] of 8%. It also gave a CC50 [35] of over 100 µM, a CC50 [36] of over 100 µM and a TGI [37] of over 100 µM. For the same compound, the TGI [38] was over 100 µM.
